Assay results taken from PMC7380323 (ACS chemical neuroscience, 2020).
Where two headings read alike, the source gives them in different places.

What was measured:
[1] = tested on: HMC3 human microglia cells; assay type: cell-based; conditions: −80 mV
[2] = tested on: immortalized human microglia cells; test: Automated patch clamp, GABA current response in immortalized human microglia; assay type: cell-based
[3] = tested on: Mouse microglia; assay type: cell-based
[4] = tested on: immortalized mouse microglia cells; test: Automated patch clamp, GABA current response in immortalized mouse microglia; assay type: cell-based
[5] = tested on: Mouse microglia; test: Cell viability; assay type: cell-based; conditions: for Cell viability (%) Mouse microglia 50 μM: CellTiter-Glo
[6] = tested on: RAW macrophages; test: Cell viability; assay type: cell-based, mouse; conditions: CellTiter-Glo
[7] = tested on: RAW macrophages; test: Inhibition of NO production; assay type: cell-based, mouse; conditions: 24 h, IFNγ/LPS activated, 1 μM GABA
How it was run: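 RAW264.7 murine macrophages were grown in DMEM/high glucose with 10% heat-inactivated FBS, penicillin/streptomycin and Normocin at 37°C and 5% CO2, and passaged by scraping. […] After about 24 h at 37°C, nitrite in the supernatant was measured by Griess assay (absorbance 530 nm).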

[8] = tested on: κ-opioid receptor; conditions: cited from earlier work
[9] = tested on: Swiss Webster mice; test: Rotarod test; assay type: in vivo, mouse; conditions: 5 mg/kg
[10] = tested on: Swiss Webster mice; test: Formalin test; assay type: in vivo, mouse; conditions: 30 mg/kg orally
How it was run: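 Test compounds given orally four days before 2% formalin was injected into the right hind paw of Swiss Webster mice.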

NCCCC(=O)O [GABA, γ-aminobutyric acid]
maximum negative current response for 1 mM GABA [1]: 746 pA | maximum current response for 1 mM GABA [2]: 1245 pA | secreted NO levels of activated microglia ([3]; 1 μM, Griess assay after 14 h): no effect | maximum current response for 1 mM GABA [4]: 1514 pA

C#Cc1ccc2c(c1)C(c1ccccn1)=NCc1c(-c3cnco3)ncn1-2 [KRM-II-81]
Cell viability (%) Mouse microglia 50 μM [5]: 100 ± 5% | Inhibition of NO production (%) Mouse microglia 50 μM [3]: 0 ± 1%

C#Cc1ccc2c(c1)C(c1ccccc1F)=N[C@H](C)c1c(C(=O)NC)ncn1-2 [MP-III-022]
Cell viability (%) Mouse microglia 50 μM [5]: 86 ± 2% | Cell viability (%) RAW macrophages 50 μM [6]: 100 ± 11% | Inhibition of NO production (%) RAW macrophages 10 μM ([7]; 10 μM): 9 ± 5% | Inhibition of NO production (%) RAW macrophages 50 μM ([7]; 50 μM): 51 ± 7% | Inhibition of NO production (%) Mouse microglia 10 μM [3]: 36 ± 6% | Inhibition of NO production (%) Mouse microglia 50 μM [3]: 60 ± 12%

CN1CCc2cc3c(cc2[C@H]1[C@@H]1OC(=O)c2c1ccc1c2OCO1)OCO3 [bicuculline]
reversal of the NO effect of 50 μM MP-IV-010 by antagonist ([3]; antagonist 100 μM, with GABA, 14 h): did not reverse

CNC1=Nc2ccc(Cl)cc2C(c2ccccc2)=[N+]([O-])C1 [chlordiazepoxide]
affinity for the κ-opioid receptor (in words) [8]: micromolar affinities

C[C@@H]1C[C@H]2[C@@H]3CCC4=CC(=O)C=C[C@]4(C)[C@@]3(F)[C@@H](O)C[C@]2(C)[C@@]1(O)C(=O)CO [dexamethasone]
cytotoxicity / cell viability in the antagonist experiments (CellTiter-Glo) ([5]; activated mouse microglia, concentrations as in the NO experiments): without cell toxicity | NO production of activated microglia ([3]; 100 nM, Griess assay after 14 h): reduced NO production

CN1C(=O)CN=C(c2ccccc2)c2cc(Cl)ccc21 [diazepam]
sedation on the rotarod [9]: sedating | affinity for the κ-opioid receptor (in words) [8]: micromolar affinities

CCOC(=O)c1ncn2c1CN(C)C(=O)c1cc(F)ccc1-2 [flumazenil]
reversal of the NO effect of 50 μM MP-IV-010 by antagonist [3]: did not reverse

CC(C(=O)O)c1cccc(C(=O)c2ccccc2)c1 (stereo not drawn) [ketoprofen]
antinociceptive effect in the formalin test compared with GL-IV-03 10 mg/kg [10]: similar

Cc1ncc2n1-c1ccc(Cl)cc1C(c1ccccc1F)=NC2 [midazolam]
affinity for the κ-opioid receptor (in words) [8]: micromolar affinities

Oc1ccc2c3c1O[C@H]1c4[nH]c5c(c4C[C@@]4(O)[C@@H](C2)N(CC2CC2)CC[C@]314)C[C@@]1(O)[C@H]2Cc3ccc(O)c4c3[C@@]1(CCN2CC1CC1)[C@H]5O4 [norbinaltorphimine]
reversal of the NO effect of 50 μM MP-IV-010 by antagonist ([3]; antagonist 30 μM, 14 h): reversed

SM-21
reversal of the NO effect of 50 μM MP-IV-010 by antagonist ([3]; antagonist 30 μM, 14 h): no reversal

picrotoxin
reversal of the NO effect of 50 μM MP-IV-010 by antagonist ([3]; antagonist 50 μM, with GABA, 14 h): did not reverse
